The target of test [1] is T1, Ribonucleoside-diphosphate reductase large subunit (Mus musculus, UniProt P07742).
T1 sequence (P07742 whole entry): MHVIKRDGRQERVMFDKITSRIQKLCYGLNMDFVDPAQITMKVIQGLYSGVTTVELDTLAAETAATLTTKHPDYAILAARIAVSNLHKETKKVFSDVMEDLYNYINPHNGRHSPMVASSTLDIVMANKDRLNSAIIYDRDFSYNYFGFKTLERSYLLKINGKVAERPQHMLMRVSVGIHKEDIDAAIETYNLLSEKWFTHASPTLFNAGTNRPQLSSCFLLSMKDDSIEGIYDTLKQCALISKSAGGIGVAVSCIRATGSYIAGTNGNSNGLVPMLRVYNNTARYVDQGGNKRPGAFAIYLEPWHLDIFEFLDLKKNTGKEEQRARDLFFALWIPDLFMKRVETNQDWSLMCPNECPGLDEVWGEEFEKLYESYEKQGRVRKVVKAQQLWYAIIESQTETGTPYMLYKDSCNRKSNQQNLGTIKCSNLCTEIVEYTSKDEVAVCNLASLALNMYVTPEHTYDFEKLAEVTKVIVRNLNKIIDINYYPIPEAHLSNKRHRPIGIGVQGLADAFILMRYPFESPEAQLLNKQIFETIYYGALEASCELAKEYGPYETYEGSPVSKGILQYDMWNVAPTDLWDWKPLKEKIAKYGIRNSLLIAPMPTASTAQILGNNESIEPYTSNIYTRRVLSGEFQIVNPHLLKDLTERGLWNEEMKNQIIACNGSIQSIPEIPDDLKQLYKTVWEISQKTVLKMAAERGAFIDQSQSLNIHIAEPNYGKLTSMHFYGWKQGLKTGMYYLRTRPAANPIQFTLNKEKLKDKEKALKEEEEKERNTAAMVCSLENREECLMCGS
Briefly: Inhibitory activity of compound against mammalian ribonucleotide reductase; Range is 364-460. In short, it runs like this: (§1)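 Calf thymus R1 (1 μg) with cloned mouse R2 (2 μg) expressed in E. coli from pET-M2. CDP reduction was run at 35 °C with DTT as reductant. [³H]dCDP was separated on aminophenylboronate and counted by scintillation.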

Test [2] concerns the target T1, Ribonucleoside-diphosphate reductase large subunit. Briefly: Inhibitory activity of compound against mammalian ribonucleotide reductase; Range is 25-29. Put shortly: as §1
Test [3] shares this target. The experiment in a line: Inhibitory activity of compound against mammalian ribonucleotide reductase; Range is 450-620. In short, it runs like this:
as §1

The target is the same in test [4]. Briefly: Inhibitory activity of compound against mammalian ribonucleotide reductase; Range is 29-30. In short, it runs like this: as §1
Test [5] shares this target. The experiment in a line: Inhibitory activity of compound against mammalian ribonucleotide reductase; Range is 9-15. Put shortly: as §1
The target is the same in test [6]. The experiment in a line: Inhibitory activity of compound against mammalian ribonucleotide reductase; Range is 32-38. Put shortly: as §1
Test [7] has the same target. The experiment in a line: Inhibitory activity of compound against mammalian ribonucleotide reductase; Range is 34-35. Put shortly:
as §1

Test [8] has the same target. The experiment in a line: Inhibitory activity of compound against mammalian ribonucleotide reductase; Range is 48-58. In short, it runs like this: as §1
Test [9] concerns the target Ribonucleoside-diphosphate reductase RR1 (Homo sapiens) (UniProt P23921+Q7LG56+P31350). Briefly: Relative inhibitory potency against mammalian ribonucleotide reductase. In kind it is protein-complex assay.
For test [10], the target named is T1, Ribonucleoside-diphosphate reductase large subunit. The experiment in a line: Inhibitory activity of compound against mammalian ribonucleotide reductase; Range is 35-40. Put shortly: as §1
Test [11] has the same target. Briefly: Inhibitory activity of compound against mammalian ribonucleotide reductase; Range is 110-230. Put shortly: as §1
Test [12] shares this target. Briefly: Inhibitory activity of compound against mammalian ribonucleotide reductase; Range is 286-336. In short, it runs like this:
as §1

For test [13] the target is unchanged. Briefly: Inhibitory activity of compound against mammalian ribonucleotide reductase; Range is 8-20. Put shortly: as §1
The target is the same in test [14]. The experiment in a line: Inhibitory activity of compound against mammalian ribonucleotide reductase; Range is 40-42. In short, it runs like this:
as §1

Usually IC50 stands for the concentration that gives 50% inhibition. Turning to `CC(=O)N[C@@H](Cc1ccccc1)C(=O)N[C@H](C(=O)N[C@@H](CC(C)C)C(=O)N[C@@H](CC(=O)O)C(=O)N[C@@H](Cc1ccccc1)C(=O)O)[C@@H](C)O`, half-maximal inhibition in test [1] (IC50) required 364 µM.
For `CC(=O)N[C@@H](Cc1ccccc1)C(=O)N[C@H](C(=O)N[C@@H](CC(C)C)C(=O)N[C@@H](CC(N)=O)C(=O)N[C@@H](C)C(=O)N[C@@H](CC(=O)O)C(=O)N[C@@H](Cc1ccccc1)C(=O)O)[C@@H](C)O`, the IC50 in [2] turned out to be 25 µM.
`CC(=O)N[C@@H](Cc1ccccc1)C(=O)N[C@H](C(=O)N[C@@H](CC(C)C)C(=O)N[C@@H](CC(=O)O)C(=O)N[C@@H](C)C(=O)N[C@@H](CCC(=O)O)C(=O)N[C@@H](Cc1ccccc1)C(=O)O)[C@@H](C)O` gave an IC50 in test [3] of 450 µM.
`CC(=O)N[C@@H](Cc1ccccc1)C(=O)N[C@H](C(=O)N[C@@H](CC(C)C)C(=O)N[C@@H](CC(=O)O)C(=O)N[C@@H](C)C(=O)N[C@@H](CC(C)C)C(=O)N[C@@H](Cc1ccccc1)C(=O)O)[C@@H](C)O` displayed an IC50 in test [4] of 29 µM.
In test [5], `CC(=O)N[C@@H](CC(N)=O)C(=O)N[C@@H](CO)C(=O)N[C@@H](Cc1ccccc1)C(=O)N[C@H](C(=O)N[C@@H](CC(C)C)C(=O)N[C@@H](CC(=O)O)C(=O)N[C@@H](C)C(=O)N[C@@H](CC(=O)O)C(=O)N[C@@H](Cc1ccccc1)C(=O)O)[C@@H](C)O` had an IC50 of 9 µM.
In turn, `CC(=O)N[C@@H](Cc1ccccc1)C(=O)N[C@H](C(=O)N[C@@H](CC(C)C)C(=O)N[C@@H](CC(=O)O)C(=O)N[C@@H](C)C(=O)N[C@@H](CC(N)=O)C(=O)N[C@@H](Cc1ccccc1)C(=O)O)[C@@H](C)O` returned an IC50 in test [6] of 32 µM. That is a double-digit micromolar value.
Take `CC(=O)N[C@@H](Cc1ccccc1)C(=O)N[C@H](C(=O)N[C@@H](CC(C)C)C(=O)N[C@@H](CC(=O)O)C(=O)N[C@@H](C)C(=O)N[C@@H](C)C(=O)N[C@@H](Cc1ccccc1)C(=O)O)[C@@H](C)O`: the IC50 in test [7] came out at 34 µM.
The compound `CC(=O)N[C@@H](Cc1ccccc1)C(=O)N[C@H](C(=O)N[C@@H](Cc1ccccc1)C(=O)N[C@@H](CC(=O)O)C(=O)N[C@@H](C)C(=O)N[C@@H](CC(=O)O)C(=O)N[C@@H](Cc1ccccc1)C(=O)O)[C@@H](C)O` showed an IC50 in test [8] of 48 µM.
For Ac-FALDADF-OH, in test [9], the RI came out at 24%. In test [10], the IC50 came to 35 µM.
As for `CC(=O)N[C@@H](Cc1ccccc1)C(=O)N[C@H](C(=O)N[C@@H](CC(C)C)C(=O)N[C@@H](CC(=O)O)C(=O)NCC(=O)N[C@@H](CC(=O)O)C(=O)N[C@@H](Cc1ccccc1)C(=O)O)[C@@H](C)O`, in [11], the IC50 is 110 µM.
`CC(=O)N[C@@H](Cc1ccccc1)C(=O)N[C@H](C(=O)N[C@@H](CC(C)C)C(=O)N[C@@H](C)C(=O)N[C@@H](C)C(=O)N[C@@H](CC(=O)O)C(=O)N[C@@H](Cc1ccccc1)C(=O)O)[C@@H](C)O` gave an IC50 in test [12] of 286 µM.
In turn, `CC(=O)N[C@@H](CO)C(=O)N[C@@H](Cc1ccccc1)C(=O)N[C@H](C(=O)N[C@@H](CC(C)C)C(=O)N[C@@H](CC(=O)O)C(=O)N[C@@H](C)C(=O)N[C@@H](CC(=O)O)C(=O)N[C@@H](Cc1ccccc1)C(=O)O)[C@@H](C)O` had an IC50 in [13] of 8 µM.
For the compound Ac-FSLDADF-OH, the RI in test [9] was determined as 25%. For the same compound, the IC50 in [14] turned out to be 40 µM.

Values taken from ChEMBL document CHEMBL1126924, “R2 C-terminal peptide inhibition of mammalian and yeast ribonucleotide reductase” (J Med Chem, 1993).
